Each block holds one compound with its values, some of them ahead of it. Activity calls are given as the source filed them. The rule behind the calls is not given here.
Assays:
[1] = Inhibition of soybean 15-LOX; design: species or system Glycine max
Outline: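 Soybean 15-LOX activity measured with a lipoxygenase inhibitor screening kit per the manufacturer's instructions; IC50 determined.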

[2] = biological target: T1, Prostaglandin G/H synthase 1 (Ovis aries, UniProt P05979); assay: Inhibition of ovine COX-1 by colorimetric assay
T1 sequence (P05979 whole entry): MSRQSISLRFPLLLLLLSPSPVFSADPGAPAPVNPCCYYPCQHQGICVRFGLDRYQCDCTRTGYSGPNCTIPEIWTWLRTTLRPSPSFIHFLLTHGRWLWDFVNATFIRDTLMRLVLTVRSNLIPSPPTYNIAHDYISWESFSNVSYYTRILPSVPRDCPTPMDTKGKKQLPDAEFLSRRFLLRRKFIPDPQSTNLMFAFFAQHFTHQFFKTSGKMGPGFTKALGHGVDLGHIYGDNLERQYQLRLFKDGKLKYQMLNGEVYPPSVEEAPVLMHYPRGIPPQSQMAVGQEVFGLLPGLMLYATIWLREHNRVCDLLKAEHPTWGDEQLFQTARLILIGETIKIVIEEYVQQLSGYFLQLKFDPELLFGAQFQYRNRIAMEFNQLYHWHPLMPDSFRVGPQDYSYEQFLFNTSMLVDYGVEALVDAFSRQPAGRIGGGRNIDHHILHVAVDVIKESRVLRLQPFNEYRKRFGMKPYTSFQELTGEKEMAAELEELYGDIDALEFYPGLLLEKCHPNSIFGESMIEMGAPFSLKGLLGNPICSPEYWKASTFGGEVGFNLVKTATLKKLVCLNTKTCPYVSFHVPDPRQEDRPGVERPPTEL
Outline: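 Ovine COX-1 enzyme kit, run following the manufacturer's instructions; IC50 reported as mean of three replicates.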

[3] = Toxicity in Wistar rat assessed as effect on gastric ulcer measured after 8 days; conditions: in vivo, 192 h, time 8 day
Outline: (§1)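 Female Wistar rats dosed for eight days; stomachs then removed for gross inspection of ulceration and histology on H&E-stained sections.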

RAW264.7 [4] = assay: Antiinflammatory activity against LPS-induced mouse RAW264.7 cells assessed as downregulation of IL-1 beta level at 50 ug/ml incubated for 24 hrs by RT-PCR analysis relative to control; type: functional; conditions: dose 50 µg/ml
RAW264.7 [5] = assay: Antiinflammatory activity against LPS-induced mouse RAW264.7 cells assessed as downregulation of COX-2 level at 50 ug/ml incubated for 24 hrs by RT-PCR analysis relative to control; type: functional; conditions: dose 50 µg/ml
[6] = Toxicity in Wistar rat assessed as dilation of submucosal blood vessels measured after 8 days by H and E staining based analysis; conditions: 192 h, time 8 day; outline: as §1
[7] = Toxicity in Wistar rat assessed as increase in submucosal inflammatory cells measured after 8 days by H and E staining based analysis; conditions: 192 h, time 8 day; outline: as §1
RAW264.7 [8] = assay: Cytotoxicity against mouse RAW264.7 cells measured after 72 hrs by MTT assay; type: functional, cell-based
Outline: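 RAW264.7 cells were seeded at 4 × 10³ per well with compound (100 to 0.4 μg/ml, in DMSO) for 72 h at 37 °C, 5% CO2. MTT (5 mg/ml solution) was added for 4 h, formazan dissolved in DMSO, and absorbance read at 490 nm.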

Prostaglandin E synthase = biological target: T2, Prostaglandin E synthase (Homo sapiens, UniProt O14684); assay: Inhibition of human mPGE2S1 using PGH2 as substrate measured after 5 mins by ELISA method
T2 sequence (O14684 whole entry): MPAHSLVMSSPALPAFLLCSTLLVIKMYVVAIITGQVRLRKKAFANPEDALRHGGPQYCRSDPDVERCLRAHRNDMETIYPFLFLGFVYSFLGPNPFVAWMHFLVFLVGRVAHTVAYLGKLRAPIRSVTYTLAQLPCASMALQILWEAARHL
Outline: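 Cell-free assay using microsomes from interleukin-1β-stimulated human A549 lung carcinoma cells as enzyme source. Reaction contained 20 μM PGH2 and 2.5 mM glutathione with serial inhibitor dilutions, 5 min at room temperature. Stopped with SnCl2, which converts leftover PGH2 to PGF2α. PGE2 measured by ELISA; IC50 ± SD from log dose–response curve.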

RAW264.7 [9] = assay: Antiinflammatory activity against LPS-induced mouse RAW264.7 cells assessed as upregulation of IL-10 level at 50 ug/ml incubated for 24 hrs by RT-PCR analysis relative to control; type: functional; conditions: dose 50 µg/ml
Rattus norvegicus = assay: Antiinflammatory activity in formalin-induced paw edema in Wistar rat model assessed as reduction in paw edema volume at 5 mg/kg, po administered once daily via gavage by 7 days by vernier caliper method; type: functional, organism-based; conditions: time 7.0 day
RAW264.7 [10] = assay: Antiinflammatory activity against LPS-induced mouse RAW264.7 cells assessed as downregulation of TNF-alpha level at 50 ug/ml incubated for 24 hrs by RT-PCR analysis relative to control; type: functional; conditions: dose 50 µg/ml
[11] = Toxicity in Wistar rat assessed as effect on epithelium measured after 8 days by H and E staining based analysis; conditions: in vivo, 192 h, time 8 day; outline: as §1
RAW264.7 [12] = assay: Antiinflammatory activity against LPS-induced mouse RAW264.7 cells assessed as downregulation of iNOS level at 50 ug/ml incubated for 24 hrs by RT-PCR analysis relative to control; type: functional; conditions: dose 50 µg/ml
[13] = Toxicity in Wistar rat assessed as congested vessels measured after 8 days by H and E staining based analysis; conditions: in vivo, 192 h, time 8 day; outline: as §1
[14] = Toxicity in Wistar rat assessed as abundant submucosal infiltration measured after 8 days by H and E staining based analysis; conditions: in vivo, 192 h, time 8 day; outline: as §1
[15] = Toxicity in Wistar rat assessed as effect on ulceration measured after 8 days by H and E staining based analysis; conditions: in vivo, 192 h, time 8 day; outline: as §1

- IC50 [1]: 3.25 µM
- IC50 [2]: 8.67 µM
Structure (SMILES): CN/N=C/c1coc2ccc(OC)cc2c1=O

- IC50 [1]: 2.39 µM
- IC50 (Prostaglandin E synthase): 2.8 µM
- IC50 [2]: 11.1 µM
Structure (SMILES): COc1ccc2c(=O)c(/C=N/NC(=O)OCc3ccccc3)coc2c1
- Activity [3]: Non-Toxic
- Activity (RAW264.7 [4]): 54%
- Activity (RAW264.7 [5]): 33%
- Activity [6]: Toxic
- Activity [7]: Toxic
- Activity (RAW264.7 [8]): inactive
- Activity (RAW264.7 [9]): 43%
- Activity (Rattus norvegicus): Active
- Activity (RAW264.7 [10]): 32%
- Activity [11]: Non-Toxic
- Activity (RAW264.7 [12]): 32%

- IC50 [1]: 1.72 µM
- IC50 (Prostaglandin E synthase): 4.1 µM
- IC50 [2]: 12.2 µM
Structure (SMILES): O=C(N/N=C/c1coc2ccccc2c1=O)OCc1ccccc1
- Activity [3]: Non-Toxic
- Activity (RAW264.7 [4]): 54%
- Activity (RAW264.7 [5]): 33%
- Activity (RAW264.7 [8]): inactive
- Activity [13]: Toxic
- Activity (RAW264.7 [9]): 43%
- Activity (Rattus norvegicus): Active
- Activity (RAW264.7 [10]): 32%
- Activity [11]: Non-Toxic
- Activity (RAW264.7 [12]): 32%
- Activity [14]: Toxic

- IC50 [1]: 4.44 µM
- IC50 [2]: 4.04 µM
Structure (SMILES): CN/N=C/c1coc2ccccc2c1=O

- IC50 [1]: 3.05 µM
- IC50 (Prostaglandin E synthase): 4.9 µM
- IC50 [2]: 9.82 µM
Structure (SMILES): COc1ccc2occ(/C=N/NC(=O)OCc3ccccc3)c(=O)c2c1
- Activity [3]: Non-Toxic
- Activity (RAW264.7 [4]): 54%
- Activity (RAW264.7 [5]): 33%
- Activity [6]: Toxic
- Activity [7]: Toxic
- Activity (RAW264.7 [8]): inactive
- Activity (RAW264.7 [9]): 43%
- Activity (Rattus norvegicus): Active
- Activity (RAW264.7 [10]): 32%
- Activity [11]: Non-Toxic
- Activity (RAW264.7 [12]): 32%

- IC50 [1]: 4.08 µM
- IC50 [2]: 6.92 µM
Structure (SMILES): COC(=O)N/N=C/c1coc2ccc(OC)cc2c1=O

- IC50 [1]: 4.31 µM
- IC50 [2]: 3.62 µM
Structure (SMILES): CN/N=C/c1coc2cc(OC)ccc2c1=O

- IC50 (Prostaglandin E synthase): 20.1 µM
Structure (SMILES): Cc1ccc(-c2cc(C(F)(F)F)nn2-c2ccc(S(N)(=O)=O)cc2)cc1 [CELECOXIB]
- Activity [15]: Non-Toxic

- IC50 [1]: 2.77 µM
- IC50 (Prostaglandin E synthase): 3.7 µM
- IC50 [2]: 7.43 µM
Structure (SMILES): COC(=O)N/N=C/c1coc2ccccc2c1=O

- IC50 [1]: 4.59 µM
- IC50 [2]: 6.01 µM
Structure (SMILES): COC(=O)N/N=C/c1coc2cc(OC)ccc2c1=O

Structure (SMILES): O=c1c(O)c(-c2ccc(O)c(O)c2)oc2cc(O)cc(O)c12 [QUERCETIN]
- IC50 [1]: 3.34 µM

Structure (SMILES): O=C([O-])Cc1ccccc1Nc1c(Cl)cccc1Cl.[Na+] [DICLOFENAC SODIUM]
- Activity [13]: Toxic
- Activity [11]: Non-Toxic
- Activity [14]: Toxic
